Bioassay records deposited in PubChem by several laboratories.
ABHD5 PLIN5 PPI – blocks binding of human ABHD5 to perilipin-5; Q00G26+Q8WTS1; Split G. princeps luciferase complementation, luminescence, 4 h; inhibition, % at 4 µM; 360,000 tested, 0.78% active; AID 602281;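 active means inhibition above the mean inhibition across every tested compound plus 3 SD, cut at about 22% in these data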
MC4R antag cAMP – blocks human MC4R cAMP signaling | P32245 | MC4R-expressing cells, MTII-stimulated cAMP, LANCE TR-FRET | inhibition, % at 6.5 µM | 360,000 tested, 0.48% active | AID 540295;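 active means inhibition above its plate's cutoff, the mean of tested wells on that plate plus 3 SD, cut at about 29% in these data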
Target sequence (P32245 whole entry, looked up): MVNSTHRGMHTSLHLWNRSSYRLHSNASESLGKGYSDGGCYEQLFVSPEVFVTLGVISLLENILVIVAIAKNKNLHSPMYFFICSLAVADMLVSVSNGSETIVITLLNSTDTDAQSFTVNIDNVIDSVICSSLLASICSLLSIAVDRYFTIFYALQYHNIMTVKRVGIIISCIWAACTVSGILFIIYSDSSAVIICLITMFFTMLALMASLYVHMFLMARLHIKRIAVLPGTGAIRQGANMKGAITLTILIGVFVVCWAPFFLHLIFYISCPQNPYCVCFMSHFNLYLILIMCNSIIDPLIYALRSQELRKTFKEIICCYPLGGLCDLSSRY
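system = U2OS cells with stable human MC4R expression | also added = Melanotan II challenge after compound preincubation | dosing = one concentration, 6.5 µM nominal | incubation = compound 30 min, challenge 1 h, detection 1 h | measured by = TR-FRET with Eu-cAMP and labeled anti-cAMP, 671 nm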
MC4R barr agon – activates human MC4R beta-arrestin recruitment | activation, % at 8.9 µM | 360,000 tested, 0.98% active | AID 540308 | U2OS MC4R beta-arrestin complementation, luminescence; percent of melanotan II response, DMSO zero;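 active means activation above a per-plate cutoff, the mean activation of sample wells on that plate plus 3 SD, cut at about 8% in these data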
Beta2AR agonist – agonists of human beta-2 adrenergic receptor inducing internalization; Am2.2-beta2AR cells, FAP receptor internalization, flow cytometry; response, % (test concentration not listed); 340,000 tested, 0.43% active; AID 504454;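 active means response above a set limit, near 3 SD of response in nonfluorescent compounds, cut at about 42% in these data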
PfGluPho inh – PfG6PD (Plasmodium falciparum) enzyme inhibition. PfGluPho enzyme, NADPH resazurin-diaphorase fluorescence. inhibition, % at 20 µM. 350,000 tested, 0.78% active. AID 504690;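 active means inhibition reaching at least a set limit at 20 µM in the primary screen, cut at about 59% in these data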
PfGluPho conf – confirmation of Plasmodium falciparum G6PD inhibitors. 2,400 tested, 34% active. inhibition, % at 20 µM. shares compounds with PfGluPho inh. recombinant PfGluPho, NADPH-diaphorase-resazurin fluorescence;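 active means inhibition of at least 50% at 20 µM in any single replicate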
Diaph ctr 10uM – diaphorase inhibition or oxidation at 10 uM NADPH | 820 tested, 39% active | shares compounds with PfGluPho inh | diaphorase-coupled resazurin reduction, fluorescence, NADPH 10 uM | inhibition, % at 20 µM;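 active means average inhibition reaching 50% or more with the compound at 20 µM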;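 further: resorufin red fluorescence formed as diaphorase reduces resazurin using NADPH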
Diaphorase 30uM – inhibits diaphorase or oxidizes, flagging false PfG6PD hits; Diaphorase/resazurin coupled assay, resorufin fluorescence, 30 uM NADPH; inhibition, % at 20 µM; shares compounds with PfGluPho inh; 820 tested, 29% active;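 active means inhibition averaging 50% or more, tested at 20 µM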
ABHD5-PLIN5 conf – ABHD5-PLIN5 interaction inhibition, confirmed; shares compounds with ABHD5 PLIN5 PPI; biochemical ABHD5-PLIN5 interaction, luminescence; inhibition, % at 4 µM; 2,200 tested, 67% active; AID 651612; in the data active means inhibition above about 23%
HNF4 split-luc – counter-screen for ABHD5-PLIN5 inhibitors: HNF4 split-luciferase | HNF4 dimerization, luminescence, biochemical | 2,200 tested, 77% active | inhibition, % at 4 µM | AID 651674 | shares compounds with ABHD5 PLIN5 PPI;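 active means mean inhibition across replicate wells exceeding the computed hit threshold, cut at about 13% in these data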;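 further: light from luciferase halves that rejoin when HNF4 fusion proteins dimerize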
A number is an active result. This is a sample that favours compounds with a hit; in the whole collection about 3% have one here.

How did COC(=O)C1=C(C)NC(C)=C(C(=O)OCC(C)C)C1c1ccccc1[N+](=O)[O-] (centres undefined) do in these assays?
ABHD5 PLIN5 PPI: 36; MC4R antag cAMP: inactive; MC4R barr agon: inactive; Beta2AR agonist: inactive; PfGluPho inh: 62; PfGluPho conf: inactive; ABHD5-PLIN5 conf: 36; HNF4 split-luc: 95

What do the screens show for `COc1ccc(/C=C2\SC(N3CCc4ccccc4C3)=NC2=O)cc1`?
ABHD5 PLIN5 PPI: inactive; MC4R antag cAMP: inactive; MC4R barr agon: inactive; Beta2AR agonist: inactive; PfGluPho inh: inactive

Results for O=S(=O)(c1cc(Cl)ccc1Cl)N1CCN(c2ccccn2)CC1 ?
ABHD5 PLIN5 PPI: inactive; MC4R antag cAMP: inactive; MC4R barr agon: inactive; Beta2AR agonist: inactive; PfGluPho inh: inactive

Results for CCOc1ccccc1/C=N/NC(=O)c1cccc(S(=O)(=O)N(CC)CC)c1 ?
ABHD5 PLIN5 PPI: inactive; MC4R antag cAMP: inactive; MC4R barr agon: inactive; Beta2AR agonist: inactive; PfGluPho inh: 110; PfGluPho conf: 60; Diaph ctr 10uM: 64; Diaphorase 30uM: 54

How did Cc1ccc(NC(=O)Cn2sc3nc(C)cc(C)c3c2=O)c(Cl)c1 do in these assays?
ABHD5 PLIN5 PPI: 65; MC4R antag cAMP: inactive; MC4R barr agon: inactive; Beta2AR agonist: inactive; PfGluPho inh: 100; PfGluPho conf: 76; Diaph ctr 10uM: inactive; Diaphorase 30uM: inactive; ABHD5-PLIN5 conf: inactive; HNF4 split-luc: 98

Results for CC1CCc2sc3ncn4nc(C(=O)NCc5ccco5)nc4c3c2C1 (centres undefined) ?
ABHD5 PLIN5 PPI: inactive; MC4R antag cAMP: inactive; MC4R barr agon: inactive; Beta2AR agonist: inactive; PfGluPho inh: inactive

How did CCOc1ccc(NC(=O)Cn2sc3nc(C)cc(C)c3c2=O)cc1 do in these assays?
ABHD5 PLIN5 PPI: 64; MC4R antag cAMP: inactive; MC4R barr agon: inactive; Beta2AR agonist: inactive; PfGluPho inh: 104; PfGluPho conf: 90; Diaph ctr 10uM: inactive; Diaphorase 30uM: inactive; ABHD5-PLIN5 conf: 45; HNF4 split-luc: 105

How did CN(C)S(=O)(=O)c1cccc(NC(=S)N/N=C/c2ccc(O)c(O)c2O)c1 do in these assays?
ABHD5 PLIN5 PPI: inactive; MC4R antag cAMP: inactive; MC4R barr agon: inactive; Beta2AR agonist: inactive; PfGluPho inh: 80; PfGluPho conf: 64; Diaph ctr 10uM: 59; Diaphorase 30uM: 61

How did Nc1nc(Sc2ccc([N+](=O)[O-])c3nonc23)c2[nH]cnc2n1 do in these assays?
ABHD5 PLIN5 PPI: 53; MC4R antag cAMP: inactive; MC4R barr agon: inactive; Beta2AR agonist: inactive; PfGluPho inh: 122; PfGluPho conf: 109; Diaph ctr 10uM: 97; Diaphorase 30uM: 85; ABHD5-PLIN5 conf: 83; HNF4 split-luc: 110

How did CCOc1ccccc1NC(=O)CCCc1nc2ccccc2c(=O)[nH]1 do in these assays?
ABHD5 PLIN5 PPI: inactive; MC4R antag cAMP: inactive; MC4R barr agon: inactive; Beta2AR agonist: inactive; PfGluPho inh: 67; PfGluPho conf: 53; Diaph ctr 10uM: inactive; Diaphorase 30uM: inactive

What do the screens show for `Cc1cc(C)nc(NC(=O)CSc2nc3ccccc3s2)n1`?
ABHD5 PLIN5 PPI: inactive; MC4R antag cAMP: inactive; MC4R barr agon: inactive; Beta2AR agonist: inactive; PfGluPho inh: inactive

Results for C=CCN(CC=C)Cc1c(O)ccc2c(=O)c(-c3ccccc3)coc12 ?
ABHD5 PLIN5 PPI: inactive; MC4R antag cAMP: inactive; MC4R barr agon: inactive; Beta2AR agonist: inactive; PfGluPho inh: inactive

How did Nc1ncnc2c1c(-c1ccc(Oc3ccccc3)cc1)cn2C1CCCC1 do in these assays?
ABHD5 PLIN5 PPI: inactive; MC4R antag cAMP: inactive; MC4R barr agon: inactive; Beta2AR agonist: inactive; PfGluPho inh: inactive
